This passage reports IC50 results from ChEMBL document CHEMBL3779798, “Novel seleno- and thio-urea derivatives with potent in vitro activities against several cancer cell lines” (Eur J Med Chem, 2016).

Assay type in all cases: functional, cell-based
A short description of experiment [1]: Anticancer activity against human BxPC3 cells assessed as inhibition of cell growth after 24 hrs by MTT assay. The following applies: BXPC-3, 24 h. The method in brief: (§1)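 MTT assay at 3,000 cells/well. Cells treated with DMSO or seven concentrations from 0.5 to 50 µM for 24, 48 or 72 h. MTT added 3 h before the end point; formazan dissolved in DMSO and read at 570 and 630 nm. IC50 is the concentration giving 50% growth inhibition. Media: PANC-1, BxPC3 and 1205Lu in DMEM; DU145 and A549 in RPMI 1640; HT29, HCT116 and RKO in McCoy's 5A, all with 10% FBS and pen/strep, at 37 °C and 5% CO2.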

Experiment [2] in a line: Anticancer activity against human PANC1 cells assessed as inhibition of cell growth after 48 hrs by MTT assay. The following applies: PANC-1, 48 h. The method in brief:
as §1

Experiment [3] in a line: Anticancer activity against human BxPC3 cells assessed as inhibition of cell growth after 48 hrs by MTT assay. The following applies: BXPC-3, 48 h. In short, it runs like this: as §1
Experiment [4] can be described thus: Anticancer activity against human PANC1 cells assessed as inhibition of cell growth after 72 hrs by MTT assay. The following applies: PANC-1, 72 h. The method in brief:
as §1

The nature of experiment [5]: Anticancer activity against human DU145 cells assessed as inhibition of cell growth after 24 hrs by MTT assay. To be noted: DU-145, 24 h. In short, it runs like this: as §1
Experiment [6] in a line: Anticancer activity against human HCT116 cells assessed as inhibition of cell growth after 48 hrs by MTT assay. The following applies: HCT-116, 48 h. In short, it runs like this: as §1
Experiment [7] is described as follows: Anticancer activity against human HCT116 cells assessed as inhibition of cell growth after 24 hrs by MTT assay. To be noted: HCT-116, 24 h. In short, it runs like this: as §1
The nature of experiment [8]: Anticancer activity against human PANC1 cells assessed as inhibition of cell growth after 24 hrs by MTT assay. To be noted: PANC-1, 24 h. In short, it runs like this:
as §1

In experiment [9] the test system is A549. Description: Anticancer activity against human A549 cells assessed as inhibition of cell growth after 72 hrs by MTT assay. To be noted: A549, 72 h. The method in brief:
as §1

Experiment [10] is described as follows: Anticancer activity against human HCT116 cells assessed as inhibition of cell growth after 72 hrs by MTT assay. The following applies: HCT-116, 72 h. The method in brief: as §1
Experiment [11] is described as follows: Anticancer activity against human 1205 Lu cells assessed as inhibition of cell growth after 48 hrs by MTT assay. In short, it runs like this: as §1
A short description of experiment [12]: Anticancer activity against human BxPC3 cells assessed as inhibition of cell growth after 72 hrs by MTT assay. The following applies: BXPC-3, 72 h. The method in brief:
as §1

Experiment [13] can be described thus: Anticancer activity against human 1205 Lu cells assessed as inhibition of cell growth after 72 hrs by MTT assay. In short, it runs like this:
as §1

In experiment [14] the test system is A549. Description: Anticancer activity against human A549 cells assessed as inhibition of cell growth after 24 hrs by MTT assay. The following applies: A549, 24 h. The method in brief: as §1
A short description of experiment [15]: Anticancer activity against human 1205 Lu cells assessed as inhibition of cell growth after 24 hrs by MTT assay. In short, it runs like this:
as §1

Experiment [16] can be described thus: Anticancer activity against human DU145 cells assessed as inhibition of cell growth after 72 hrs by MTT assay. The following applies: DU-145, 72 h. In short, it runs like this:
as §1

For experiment [17], the system named is A549. The experiment in a line: Anticancer activity against human A549 cells assessed as inhibition of cell growth after 48 hrs by MTT assay. The following applies: A549, 48 h. In short, it runs like this:
as §1

A short description of experiment [18]: Anticancer activity against human DU145 cells assessed as inhibition of cell growth after 48 hrs by MTT assay. The following applies: DU-145, 48 h. The method in brief:
as §1

pIC50: −log10 of the molar value. Bounds are passed on as bounds.

Consider `Cc1noc(C)c1CSC(=N)N`, for which the pIC50 in [1], in experiment [2], in experiment [3], in experiment [4], in experiment [5] and in [6] was less than 4.30 each time. In addition, the negative-log IC50 (pIC50) in experiment [7] was less than 4.30; in experiment [8], less than 4.30; in the experiment on A549 [9], less than 4.30; in experiment [10] it was less than 4.30; in [11] it was less than 4.30; in experiment [12], 4.33. Also, the pIC50 (in experiment [13]; in the experiment with A549 [14]; in experiment [15]; in experiment [16]; with A549 [17]; in experiment [18]) was less than 4.30 in each case.

On to `Cc1noc(C)c1C[Se]C(=N)N`, for which the pIC50 in experiment [1] is less than 4.30; in experiment [2], 4.43; in experiment [3], 5.17; in experiment [4] it was 4.87; in [5], less than 4.30; in experiment [6] it was 4.35. In addition, the pIC50 was less than 4.30 in experiment [7]; less than 4.30 in experiment [8]; 5.92 with A549 [9]; 5.34 in experiment [10]; less than 4.30 in experiment [11]; 5.62 in experiment [12]. Moreover, the pIC50 is 5.47 in [13]; less than 4.30 in the experiment with A549 [14]; less than 4.30 in [15]; 5.13 in [16]; 5.55 with A549 [17]; 4.66 in experiment [18].

Consider `N=C(N)SCc1ccc2ccccc2n1`, for which the pIC50 in [1] was less than 4.30; in [2], less than 4.30; in [3] it was 4.43; in experiment [4] it was less than 4.30; in [5], less than 4.30; in [6] it was 4.55. Besides, the negative-log IC50 (pIC50) in experiment [7] was less than 4.30; in experiment [8], less than 4.30; with A549 [9] it was less than 4.30; in experiment [10], 4.64; in experiment [11], less than 4.30; in experiment [12], 4.59. In addition, the pIC50 in experiment [13] was 4.41; in the experiment on A549 [14], less than 4.30; in experiment [15], less than 4.30; in experiment [16], 4.50; with A549 [17], less than 4.30; in experiment [18], less than 4.30.

Turning to `N=C(N)SCc1cc2c(cc1Br)OCO2`, the pIC50 was less than 4.30 in experiment [1]; 4.39 in [2]; less than 4.30 in experiment [3]; 4.46 in experiment [4]; less than 4.30 in [5]; 4.46 in experiment [6]. Besides, the negative-log IC50 (pIC50) in [7] is less than 4.30; in experiment [8], less than 4.30; in the experiment with A549 [9] it was less than 4.30; in experiment [10], 4.66; in experiment [11], less than 4.30; in [12] it was 4.35. The pIC50 (in [13]; with A549 [14]; in experiment [15]; in experiment [16]; in the experiment with A549 [17]; in experiment [18]) was less than 4.30 throughout.

As to `N=C(N)SCc1ccc([N+](=O)[O-])o1`, the pIC50 is less than 4.30 in [1]; less than 4.30 in [2]; less than 4.30 in experiment [3]; less than 4.30 in experiment [4]; less than 4.30 in experiment [5]; 4.51 in experiment [6]. Also, the pIC50 was less than 4.30 in experiment [7]; less than 4.30 in experiment [8]; less than 4.30 with A549 [9]; 5.15 in [10]; less than 4.30 in experiment [11]; less than 4.30 in experiment [12]. The pIC50 (in experiment [13]; in the experiment on A549 [14]; in experiment [15]; in experiment [16]; with A549 [17]; in experiment [18]) was less than 4.30 each time.

Regarding `N=C(N)[Se]Cc1cc2c(cc1Br)OCO2`, the pIC50 is less than 4.30 in experiment [1]; 4.61 in [2]; less than 4.30 in experiment [3]; 4.78 in experiment [4]; less than 4.30 in [5]; 4.50 in experiment [6]. The pIC50 was less than 4.30 in experiment [7]; less than 4.30 in experiment [8]; 4.44 in the experiment with A549 [9]; 4.62 in experiment [10]; less than 4.30 in [11]; 4.43 in experiment [12]. In addition, the pIC50 in experiment [13] is 4.66; with A549 [14], less than 4.30; in [15] it was less than 4.30; in experiment [16], less than 4.30; in the experiment with A549 [17] it was less than 4.30; in experiment [18], less than 4.30.

As for `N=C(N)SCc1nc2ccccc2nc1CSC(=N)N`, the pIC50 in experiment [1], in experiment [2], in [3], in [4], in [5] and in experiment [6] was less than 4.30 each time. The negative-log IC50 (pIC50) (in [7]; in experiment [8]; in the experiment on A549 [9]; in [10]; in experiment [11]; in [12]) was less than 4.30 throughout. In addition, the pIC50 (in experiment [13]; with A549 [14]; in [15]; in experiment [16]; in the experiment on A549 [17]; in [18]) was less than 4.30 throughout.

As for `N=C(N)[Se]Cc1ccc([N+](=O)[O-])o1`, the pIC50 is 4.37 in [1]; 4.81 in [2]; 4.40 in experiment [3]; 4.87 in experiment [4]; less than 4.30 in [5]; 5.43 in [6]. In addition, the pIC50 was 4.84 in experiment [7]; less than 4.30 in experiment [8]; 5.05 in the experiment with A549 [9]; 5.42 in experiment [10]; 4.80 in experiment [11]; 4.81 in experiment [12]. Also, the pIC50 was 4.89 in [13]; 4.64 in the experiment on A549 [14]; 4.72 in experiment [15]; 4.81 in [16]; 4.99 in the experiment on A549 [17]; less than 4.30 in experiment [18].

Regarding `N=C(N)SCc1c2ccccc2nc2ccccc12`, the pIC50 in [1], in experiment [2], in [3], in experiment [4], in experiment [5] and in experiment [6] was less than 4.30 each time. Moreover, the pIC50 is less than 4.30 in experiment [7]; less than 4.30 in experiment [8]; less than 4.30 with A549 [9]; 4.35 in experiment [10]; less than 4.30 in [11]; 4.33 in experiment [12]. Also, the pIC50 (in [13]; in the experiment on A549 [14]; in experiment [15]; in experiment [16]; in the experiment with A549 [17]; in experiment [18]) was less than 4.30 throughout.

As for `COc1cc2oc(=O)cc(C[Se]C(=N)N)c2cc1OC`, the pIC50 in experiment [1] is less than 4.30; in experiment [2] it was 4.71; in experiment [3], less than 4.30; in experiment [4] it was 5.00; in [5], 4.94; in experiment [6] it was 5.05. Besides, the pIC50 in experiment [7] was 4.57; in experiment [8], 4.69; in the experiment with A549 [9] it was 5.35; in experiment [10] it was 5.18; in [11] it was 5.36; in experiment [12] it was 5.18. Besides, the pIC50 in [13] is 5.72; with A549 [14] it was 4.80; in experiment [15], 4.68; in experiment [16], 5.17; with A549 [17], 5.28; in experiment [18] it was 5.08.
